Variants at the floor of the assay were thinned out.
B1: tRNA (parent)
chain: GUUCCGUUGGCGUAAUGGUAACGCGUCUCCCUCCUAAGGAGAAGACUGCGGGUUCGAGUCCCGUACGGAACG

Variants of: B1
Assay: yeast fitness relative to wild type (ratio to wild type); higher = fitter; tRNA-Arg(CCU), competitive growth, 37 C, YPD
How it was run: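 Start and end populations of a pooled competition were compared by 100-nucleotide paired-end sequencing of gene amplicons. The Saccharomyces cerevisiae strains carried tRNA-Arg(CCU) gene variants at the native genomic locus, synthesised with a 3% per-site mutation rate at 69 sites, and competed in YPD at 37°C for 24 hours in six parallel replicates. Darwinian fitness relative to wild type was based on the change in genotype frequencies. Genotypes required ≥ 100 starting reads, and estimates < 0.5 were set to 0.5.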
C11G A36G G52A gave a yeast fitness of at most 0.5.
Work on G6A U54C C60G yielded a yeast fitness of at most 0.5.
With A40G A42U G67C the yeast fitness was at most 0.5.
C4G C22G C29A showed a yeast fitness of at most 0.5.
Work on C11A A15C C24G C34A yielded a yeast fitness of at most 0.5.
For U13A G38C G58C, the yeast fitness was 0.798.
For A36U G56A, the yeast fitness was 0.574.
Work on U16A C24G G51A yielded a yeast fitness of at most 0.5.
With C27U G41A C60A the yeast fitness was 0.878.
Work on G12A C31U G52A G56C yielded a yeast fitness of 0.569.
In the case of U16C C55A A57C, the yeast fitness is reported as at most 0.5.
Work on U2G A20U yielded a yeast fitness of 0.757.
U2A G41A gave a yeast fitness of 0.773.
For U2A A21U C27U U28C C62G, the yeast fitness was at most 0.5.
Work on C46G C49U A65U A69C yielded a yeast fitness of at most 0.5.
Work on G18C C29U C30U G67A yielded a yeast fitness of at most 0.5.
Work on C5U U47A G48C G51A yielded a yeast fitness of at most 0.5.
For C22U U28C C29G C33A C62U G63A U64A, the yeast fitness was at most 0.5.
For C5A C11A C34A A40U, the yeast fitness was 0.696.
In the case of C11U C31G A45G G56U, the yeast fitness is reported as at most 0.5.
C31G G51C A70G showed a yeast fitness of at most 0.5.
C4A A21C U54A showed a yeast fitness of at most 0.5.
C31U A42U C62A showed a yeast fitness of 0.615.
Variant C4G C11G G41C U59G A70G has a yeast fitness of at most 0.5.
In the case of A14U G17C U53G, the yeast fitness is reported as 0.603.
With U19C C27A the yeast fitness was 0.987.
Work on U2G A15U C24G U53A U64A yielded a yeast fitness of at most 0.5.
With C29U C62A C66U the yeast fitness was at most 0.5.
U2C U47A gave a yeast fitness of 0.982.
A14G C31G A57C A65C showed a yeast fitness of at most 0.5.
U19G A69U gave a yeast fitness of 0.892.
For U26A G48A C62A, the yeast fitness was 0.605.
In the case of U47A A70G, the yeast fitness is reported as 0.921.
G12A C33U C46A C55G showed a yeast fitness of at most 0.5.
G6A C22A U35A showed a yeast fitness of at most 0.5.
A37U G41C C46G gave a yeast fitness of at most 0.5.
U13C G50U gave a yeast fitness of 0.81.
G10A U26C C29G C31U showed a yeast fitness of at most 0.5.
Variant C46G G63C G67A A70G has a yeast fitness of at most 0.5.
C31A U47C C61A gave a yeast fitness of at most 0.5.
C31U G38C G51C C55U showed a yeast fitness of at most 0.5.
Work on A14G G25A C30A A57U yielded a yeast fitness of 0.607.
Variant C27G A40G C62U A65U has a yeast fitness of at most 0.5.
Variant C4U C29A A36C A40U G51A G68C has a yeast fitness of at most 0.5.
U2A G6C C29A U59G gave a yeast fitness of 0.603.
In the case of U26C C49A G67A, the yeast fitness is reported as at most 0.5.
C27A C61G A69G gave a yeast fitness of at most 0.5.
In the case of C4A A20G G48A A69C, the yeast fitness is reported as at most 0.5.
For C34U G68C, the yeast fitness was 0.773.
Variant G12C A21C U26C C60A C61A has a yeast fitness of at most 0.5.
For A42U C46U A69C, the yeast fitness was 0.9.
G9C A20C G67C gave a yeast fitness of 0.537.
In the case of A36G A37U G56C, the yeast fitness is reported as at most 0.5.
G12A U19C C34G C66U A69U gave a yeast fitness of 0.59.
Variant C11U C30A U32G C49U C55G has a yeast fitness of at most 0.5.
Work on U8A A40C C46U G52A yielded a yeast fitness of at most 0.5.
For G9A U28C G44A G68C, the yeast fitness was at most 0.5.
Work on C11U G17C C30A C33G C61U yielded a yeast fitness of 0.581.
G6C G50A A69U gave a yeast fitness of 0.682.
In the case of G6A C11A U32A C34G G58A, the yeast fitness is reported as at most 0.5.
Work on C24U G39A A57C yielded a yeast fitness of 0.727.
C5G C11G A40G gave a yeast fitness of 0.556.
With A43U C46A A69C the yeast fitness was 0.734.
G38C G41C C61U showed a yeast fitness of at most 0.5.
Work on U2G U19A A21G A65U G67C yielded a yeast fitness of 0.543.
G6A C29G gave a yeast fitness of 0.634.
In the case of U8C C22G U47C U53G, the yeast fitness is reported as at most 0.5.
Variant U59C A69U has a yeast fitness of 1.02.
For U13G A65U, the yeast fitness was 0.896.
In the case of C5A C24U A69C, the yeast fitness is reported as 0.641.
Work on U3C G17A C30G C61G yielded a yeast fitness of at most 0.5.
For C49U U59C, the yeast fitness was 0.91.
U28C G63A A70G showed a yeast fitness of 0.685.
For U3A A21U G51C, the yeast fitness was at most 0.5.
With A15C C31A U59C A69G the yeast fitness was at most 0.5.
Work on C11U G50A yielded a yeast fitness of 0.81.
For C34G G41C, the yeast fitness was 0.617.
Variant U2C C11U G56C C62U has a yeast fitness of at most 0.5.
C11U G67U gave a yeast fitness of 0.846.
Work on C5G A21G U32C A65U G68A yielded a yeast fitness of 0.507.
Work on C31A A40C G52A C61A yielded a yeast fitness of 0.528.
With C30G U35A C61U C66G A69U the yeast fitness was 0.633.
With C22A U35A the yeast fitness was 0.603.
For U8C A20G C34G C66U, the yeast fitness was 0.696.
U8G A21U C27G A65C gave a yeast fitness of at most 0.5.
For C5U C29U A36G U59A, the yeast fitness was at most 0.5.
C11U C27U C31A U35C C55G C66U A70C gave a yeast fitness of 0.512.
For C4G U53C, the yeast fitness was 0.776.
C27G C31G G63U gave a yeast fitness of at most 0.5.
For C4U A70G, the yeast fitness was 0.941.
C5U A14U U16A showed a yeast fitness of at most 0.5.
In the case of G12A G23C, the yeast fitness is reported as 0.733.
With A36G A40U G44A the yeast fitness was 1.06.
C30A G51A gave a yeast fitness of 0.774.
Work on G6A U8G A45U G48C yielded a yeast fitness of at most 0.5.
For C4U C11G C29U C62U G67C, the yeast fitness was at most 0.5.
U2A A14U A20C U35A G38C A69U gave a yeast fitness of at most 0.5.
C27G C30U C31A C33G C49U G58C gave a yeast fitness of at most 0.5.
Work on G10A G17A C61A C62U A65U A69C yielded a yeast fitness of at most 0.5.
For U16A G25C A40C C49U, the yeast fitness was at most 0.5.
Work on G6A C31G C34G A43U G68C A69G yielded a yeast fitness of at most 0.5.
Variant A36U A45U U53A C62A has a yeast fitness of at most 0.5.
For G9C C11U C24G C31U C34U C49U A69C, the yeast fitness was at most 0.5.
In the case of C29U A45C C60A, the yeast fitness is reported as 0.598.
C29G G41A gave a yeast fitness of 0.723.
In the case of U8A C66A G68C, the yeast fitness is reported as at most 0.5.
Variant U13G A40G C61U G63C has a yeast fitness of at most 0.5.
With U8C C29A A37G the yeast fitness was 0.616.
Variant C31G C55G A65C has a yeast fitness of at most 0.5.
With C60U G67A the yeast fitness was 0.721.
In the case of U8C U13G C22U, the yeast fitness is reported as 0.529.
In the case of C34U U54C C61A, the yeast fitness is reported as at most 0.5.
Work on C5U C33U yielded a yeast fitness of 0.71.
Variant U16C C24G G44A C60U G67C has a yeast fitness of at most 0.5.
U2C C11U G68A gave a yeast fitness of 0.544.
For G9C G12A C29A G38A, the yeast fitness was at most 0.5.
C11A C34U U53C A69C gave a yeast fitness of at most 0.5.
For C4G A20C C30A C31G C34A A37G C49A A57C, the yeast fitness was at most 0.5.
With C22G C24U C29U A42U the yeast fitness was at most 0.5.
C11G G17C U35C C49U C66U gave a yeast fitness of at most 0.5.
A36G C61U A69C showed a yeast fitness of 0.693.
For G52A G67A, the yeast fitness was 0.831.
C22A A70C showed a yeast fitness of 0.877.
C11U G51C showed a yeast fitness of 0.718.
U3C C31U C49G gave a yeast fitness of 0.755.
U28A A42G gave a yeast fitness of 0.667.
For U28G A65C, the yeast fitness was 0.669.
Work on U7G A42G yielded a yeast fitness of 0.837.
U2A U19G A65U gave a yeast fitness of 0.644.
Variant C29U C30U A43U A65U has a yeast fitness of 0.588.
Work on C4G C24U U32C C49A A57U C66U G68C yielded a yeast fitness of at most 0.5.
C27G G41A G68C showed a yeast fitness of 0.71.
U53C A57C A65U showed a yeast fitness of at most 0.5.
Variant C11A C29A U35A A65G has a yeast fitness of at most 0.5.
With C5A C46G C49U the yeast fitness was 0.727.
In the case of C5U G50C G51C G56C G67A, the yeast fitness is reported as at most 0.5.
G6A C24A C27U C29G G44C G68C showed a yeast fitness of at most 0.5.
In the case of C27U U28C A45C, the yeast fitness is reported as 0.773.
C5G C49G G51A showed a yeast fitness of at most 0.5.
For U2A A45G, the yeast fitness was 1.09.
C4A A36C C49U A57G gave a yeast fitness of at most 0.5.
C4G G48U C66U showed a yeast fitness of at most 0.5.
Variant G17A A45U G52A A70U has a yeast fitness of 0.535.
Variant C29U C66A has a yeast fitness of 0.591.
Variant U8A C11U G25C G39C A45U has a yeast fitness of at most 0.5.
Work on U2C A15C C24A G41C G68A yielded a yeast fitness of at most 0.5.
U7C C11G U26C gave a yeast fitness of at most 0.5.
With C5U C30U A42C C60G the yeast fitness was at most 0.5.
In the case of G9A G48A G50C, the yeast fitness is reported as 0.581.
With C31A A45C C62U G63A U64G the yeast fitness was at most 0.5.
With C5U A21G C27U G41A G63U the yeast fitness was at most 0.5.
C24U C31G A37G showed a yeast fitness of 0.529.
C27G C31A C33G C49U G58C A70U showed a yeast fitness of at most 0.5.
For U28G A40U U59C, the yeast fitness was 0.576.
In the case of C11A C34G G67A, the yeast fitness is reported as at most 0.5.
In the case of C4U G6A G44C A69U A70G, the yeast fitness is reported as at most 0.5.
In the case of G6C C62U, the yeast fitness is reported as 0.879.
C4A G18A A20C U26G C27U C49U A69C gave a yeast fitness of at most 0.5.
Work on G58C C62U yielded a yeast fitness of 0.893.
Work on A20G G23C G50A yielded a yeast fitness of at most 0.5.
G17A C46G gave a yeast fitness of 0.712.
U28A C31G A57G C62U gave a yeast fitness of at most 0.5.
With C5A C31G C55A the yeast fitness was at most 0.5.
For U8A G12C U47A C62U, the yeast fitness was 0.545.
In the case of C5A G52A, the yeast fitness is reported as 0.641.
For C30U G51C C61A, the yeast fitness was 0.635.
Variant U28A C60G C66G A69G has a yeast fitness of at most 0.5.
